Reference: ChEMBL document CHEMBL4393663, “Targeting gliomas with triazene-based hybrids: Structure-activity relationship, mechanistic study and stability” (Eur J Med Chem, 2019)
Active and inactive are the calls of the source. The calls are words filed in the database; no cut-off is given here.

How the values were obtained:
[1] = target: T1, Histone deacetylase (Homo sapiens) (UniProt Q13547+O15379+Q9UBN7+Q92769+Q9UQL6+Q8WUI4+Q9BY41+Q96DB2+P56524+Q9UKV0+Q969S8); assay: Inhibition of HDAC in human HeLa nuclear extract assessed as enzyme residual activity at 100 uM using Boc-Lys(acetyl)-AMC as substrate and measured after 15 mins by fluorescence assay relative to control; format: cell-free
How it was run: (§1)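 Fluorometric HDAC activity kit with HeLa nuclear extract as enzyme source; compounds from 20 mM DMSO stock, tested in duplicate. Deacetylated substrate treated with lysine developer; fluorescence read after 15 min at ex 360/em 460 nm.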

[2] = Stability in 80% human plasma assessed as half life by HPLC analysis; format: ADME, cell-free
How it was run: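 Plasma pooled from 13 donors (heparin), stored at −18 °C, thawed slowly, diluted to 80% v/v with 10 mM PBS pH 7.4 at 37 °C; compound added from 10 mM acetonitrile stock; aliquots taken over time, centrifuged 12000 rpm 10 min, supernatant analyzed by HPLC for half-life; duplicate or triplicate runs.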

[3] = target: T1, Histone deacetylase (Homo sapiens); assay: Inhibition of HDAC in human HeLa nuclear extract assessed as enzyme residual activity at 25 uM using Boc-Lys(acetyl)-AMC as substrate and measured after 15 mins by fluorescence assay relative to control; format: cell-free; how it was run: as §1
[4] = Stability of the compound in PBS buffer at pH 7.4 assessed as half life by HPLC analysis; format: physicochemical
[5] = tested on: GL261; assay: Cytotoxicity against mouse GL261 cells assessed as reduction in cell viability incubated for 48 hrs by MTS assay; format: functional, cell-based; conditions: GL261, 48 h
[6] = target: T1, Histone deacetylase (Homo sapiens); assay: Inhibition of HDAC in human HeLa nuclear extract assessed as enzyme residual activity at 6.25 uM using Boc-Lys(acetyl)-AMC as substrate and measured after 15 mins by fluorescence assay relative to control; format: cell-free; how it was run: as §1
[7] = Octanol-phosphate buffered saline distribution coefficient, log D of compound at pH 7.4 at 1 mg shake for 30 mins and measured after 48 hrs by HPLC analysis; format: physicochemical
[8] = tested on: GL261; assay: Cytotoxicity against mouse GL261 cells assessed as reduction in cell viability at 0.1 to 100 uM incubated for 48 hrs by MTS assay; format: functional, cell-based
[9] = tested on: SH-SY5Y; assay: Induction of apoptosis in human SH-SY5Y cells assessed as increase in early apoptotic cells at 10 uM incubated for 48 hrs by annexinV-PE/7-AAD staining based flow cytometric analysis; format: functional, cell-based
How it was run: (§2)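 SH-SY5Y cells grown on poly-D-lysine/laminin, differentiated 7 days with 10 µM retinoic acid, then exposed 48 h. Adherent plus floating cells pooled, resuspended in PBS/1% BSA, stained annexin V-PE/7-AAD and counted by flow cytometry into viable, early apoptotic, late apoptotic/necrotic; two readings per sample; three independent experiments in duplicate.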

[10] = tested on: SH-SY5Y; assay: Induction of apoptosis in human SH-SY5Y cells assessed as reduction in cell viability at 10 uM incubated for 48 hrs by annexinV-PE/7-AAD staining based flow cytometric analysis; format: functional; how it was run: as §2
[11] = tested on: SH-SY5Y; assay: Induction of apoptosis in human SH-SY5Y cells assessed as increase in late necrotic cells at 10 uM incubated for 48 hrs by annexinV-PE/7-AAD staining based flow cytometric analysis; format: functional, cell-based; how it was run: as §2
[12] = tested on: GL261; assay: Induction of morphological changes in mouse GL261 cells assessed as increase in cell circularity at 10 uM incubated for 48 hrs by Hoechst 33258 staining based fluorescence microscopic analysis; format: functional
How it was run: (§3)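 After 48 h exposure, GL261 cells on coverslips fixed in 4% paraformaldehyde, permeabilized (0.1% Triton X-100), blocked 30 min, stained with Alexa Fluor-594 phalloidin and Hoechst 33258; ten random fields at 630×; circularity (4π·area/perimeter²) and aspect ratio traced manually on ≥120 cells per condition; three independent experiments.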

[13] = tested on: GL261; assay: Induction of morphological changes in mouse GL261 cells assessed as decrease in cell aspect ratio at 10 uM incubated for 48 hrs by Hoechst 33258 staining based fluorescence microscopic analysis; format: functional; how it was run: as §3
[14] = tested on: GL261; assay: Antiinvasive activity in mouse GL261 cells assessed as reduction in cell migration at 10 uM preincubated for 48 hrs and measured after 6 hrs by giemsa staining based Boyden chamber assay; format: functional
[15] = Induction of alkylation in 5'-GGGAGA-3' single stranded DNA (unknown origin) at ssDNA to compound concentration ratio of 1:250M incubated for 1 hr by ESI-MS analysis
How it was run: (§4)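 Single-stranded oligonucleotide incubated with the compound in 10 mM ammonium bicarbonate buffer, pH 8.3, at 37 °C. Aliquots were taken at intervals and extracted three times with ethyl acetate, then centrifuged. The aqueous phase was analysed by flow-injection ESI(−) HRMS in 50:50 water/acetonitrile with 0.1% formic acid. Run in triplicate.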

[16] = Drug metabolism assessed as Cu2+-mediated compound decomposition by measuring aniline formation at 33 uM measured at 1 min interval for 30 mins by UV-Vis spectrophotometric analysis
How it was run: (§5)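 Decomposition monitored by UV-Vis spectroscopy in methanolic solutions containing Cu2+ or Zn2+.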

[17] = Drug metabolism assessed as Zn2+-mediated compound decomposition by measuring aniline formation at 33 uM measured at 30 mins interval for 12 hrs by UV-vis spectrophotometric analysis; how it was run: as §5
[18] = tested on: GL261; assay: Induction of apoptosis in mouse GL261 cells assessed as reduction in cell viability at 10 uM incubated for 48 hrs by annexinV-PE/7-AAD staining based flow cytometric analysis; format: functional
How it was run: (§6)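 GL261 cells exposed 48 h; trypsinized adherent cells combined with medium cells, pelleted, resuspended in PBS/1% BSA, stained with annexin V-PE/7-AAD; flow cytometry gating viable (both negative), early apoptotic (annexin+/7-AAD−), late apoptotic/dead (both positive); two readings per sample; three independent experiments in duplicate.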

[19] = tested on: GL261; assay: Induction of apoptosis in mouse GL261 cells assessed as increase in early apoptotic cells at 10 uM incubated for 48 hrs by annexinV-PE/7-AAD staining based flow cytometric analysis; format: functional, cell-based; how it was run: as §6
[20] = tested on: GL261; assay: Induction of apoptosis in mouse GL261 cells assessed as increase in late apoptotic cells at 10 uM incubated for 48 hrs by annexinV-PE/7-AAD staining based flow cytometric analysis; format: functional, cell-based; how it was run: as §6
[21] = tested on: GL261; assay: Induction of apoptosis in mouse GL261 cells assessed as increase in necrotic cells at 10 uM incubated for 48 hrs by annexinV-PE/7-AAD staining based flow cytometric analysis; format: functional, cell-based; how it was run: as §6
[22] = Drug metabolism assessed as Zn2+-mediated compound decomposition by measuring aniline formation 33 uM measured at 1 min interval for 30 mins by UV-Vis spectrophotometric analysis; how it was run: as §5
[23] = target: T1, Histone deacetylase (Homo sapiens); assay: Inhibition of HDAC in human HeLa nuclear extract assessed as enzyme residual activity at 1 uM using Boc-Lys(acetyl)-AMC as substrate and measured after 15 mins by fluorescence assay relative to control; format: cell-free; how it was run: as §1
[24] = target: T1, Histone deacetylase (Homo sapiens); assay: Inhibition of HDAC in human HeLa nuclear extract assessed as enzyme residual activity at 100 nM using Boc-Lys(acetyl)-AMC as substrate and measured after 15 mins by fluorescence assay relative to control; format: cell-free; how it was run: as §1
[25] = target: T1, Histone deacetylase (Homo sapiens); assay: Inhibition of HDAC in human HeLa nuclear extract assessed as enzyme residual activity at 10 nM using Boc-Lys(acetyl)-AMC as substrate and measured after 15 mins by fluorescence assay relative to control; format: cell-free; how it was run: as §1
[26] = Induction of alkylation in 5'-GGGAGA-3' single stranded DNA (unknown origin) at ssDNA to compound concentration ratio of 1:3 to 1:250M incubated for 7 days by ESI-MS analysis; how it was run: as §4
[27] = Stability of compound in PBS buffer at pH 7.4 at 10^-5 M measured 5 min for 60 mins in presence of N-acetylcysteine by UV-Vis spectrophotometric analysis; format: physicochemical; conditions: pH 7.4, 1 h, 10 µM
[28] = Stability of the compound in PBS buffer at pH 7.4 at 10^-5 M measured 5 min for 60 mins in presence of glutathione by UV-Vis spectrophotometric analysis; format: physicochemical; conditions: pH 7.4, 1 h, 10 µM

Activity [1] [%]	half-life [2] [h]	Activity [3] [%]	half-life [4] [h]	Activity [6] [%]	logD at 30 min [7]	SMILES	IC50 [5] [µM]	also measured
89	> 40	93.5	31.3	94.5	4.98	CCCC(CCC)C(=O)N(C)/N=N/c1ccc(C)cc1	> 100	–
95.1	> 40	97.2	> 40	97.7	3.76	CCC(CC)C(=O)N(C)/N=N/c1ccc(C#N)cc1	> 100	Activity [8]: inactive
–	–	–	2	–	–	Cn1nnc2c(C(N)=O)ncn2c1=O [TEMOZOLOMIDE]	> 100	Activity [9]: Active; Activity [10]: Active; Activity [11]: Active; Activity [12]: inactive; Activity [13]: inactive; Activity [14]: Active
85.8	> 40	94.8	> 40	98.6	4.56	CCCC(CCC)C(=O)N(C)/N=N/c1ccc(C(C)=O)cc1	47	–
–	–	–	–	–	–	CN=NNc1ccc(C#N)cc1	–	Activity [15]: Active; Drug metabolism [16]: Metabolite detected; Drug metabolism [17]: Metabolite detected
66.4	> 40	85.8	27.3	93	4.62	CCCC(CCC)C(=O)N(C)/N=N/c1ccc(Cl)cc1	58.4	–
79.8	> 40	91.6	> 40	90.5	3.68	CCCC(CCC)C(=O)N(C)/N=N/c1ccc(C(N)=O)cc1	11.9	Activity [18]: Active; Activity [19]: Active; Activity [20]: Active; Activity [21]: Active; Activity [9]: Active; Activity [10]: Active; Activity [11]: Active; Activity [12]: Active; Activity [13]: Active; Activity [14]: Active
54.9	15.2	72.5	> 40	97.1	3.19	CCCC(=O)N(C)/N=N/c1ccc(C#N)cc1	> 100	Activity [8]: inactive; Drug metabolism [16]: Metabolite not detected; Drug metabolism [22]: Metabolite not detected
–	–	–	–	–	–	O=C(/C=C/c1ccc2c(c1)C(=O)CC1(CCN(Cc3ccccc3)CC1)C2)NO	–	Activity [23]: 10.9%; Activity [24]: 52.4%; Activity [25]: 91%
–	–	–	–	–	–	CCOC(=O)c1ccc(/N=N/NC)cc1	–	Drug metabolism [16]: Metabolite detected; Drug metabolism [17]: Metabolite detected
55.3	> 40	79.8	34.1	88.3	4.95	CCCC(CCC)C(=O)N(C)/N=N/c1ccc(C(=O)OCC)cc1	> 100	Drug metabolism [16]: Metabolite not detected; Drug metabolism [22]: Metabolite not detected
94.6	> 40	98	> 40	99.1	4.84	CCCC(CCC)C(=O)N(C)/N=N/c1ccc(C#N)cc1	> 100	Activity [26]: inactive; Activity [18]: Active; Activity [19]: Active; Activity [9]: Active; Activity [10]: Active; Activity [11]: Active; Activity [12]: Active; Activity [13]: Active; Activity [14]: Active; Stability [27]: Stable; Stability [28]: Stable
92.7	> 40	97.3	31.4	92.9	4.7	CCCC(CCC)C(=O)N(C)/N=N/c1ccc(C(=O)OC)cc1	6.7	Activity [18]: Active; Activity [19]: Active; Activity [9]: Active; Activity [10]: Active; Activity [11]: Active; Activity [12]: Active; Activity [13]: Active; Activity [14]: Active
82.5	> 40	95.6	30.4	98.9	4.81	CCCC(CCC)C(=O)N(C)/N=N/c1ccc(Br)cc1	80.6	–
77.6	13.9	92.7	> 40	95.9	2.95	CC(C)C(=O)N(C)/N=N/c1ccc(C#N)cc1	> 100	Activity [8]: inactive
